Series [1] concerns the target T1, AmgK (N-acetylmuramic acid/N-acetylglucosamine kinase) (Pseudomonas aeruginosa, UniProt Q9I5U1). Put plainly: 2D-ITC, fit to ordered-sequential rate equation. It counts as biochemical. In outline: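 AmgK in the calorimeter cell (650 nM with NAM, 300 nM with NAG) with ATP at 13.5 mM. Eighteen 1 μL injections of NAM or NAG (160 mM syringe stock), ~800 μM sugar at the start of each, spaced ≥1200 s. Run ~8–10 h with stirring, in duplicate. Thermograms converted to rate versus [ATP] versus [sugar] data sets and fitted to the ordered-sequential equation.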

The target in series [2] is T1, AmgK (N-acetylmuramic acid/N-acetylglucosamine kinase). As to the kind of experiment: pyruvate kinase/lactate dehydrogenase-coupled ATP-recycling assay, NADH at […] nm. The format is biochemical.
Series [3] relates to Nc1ncnc2c1ncn2[C@@H]1O[C@H](COP(=O)(O)OP(=O)(O)OP(=O)(O)O)[C@@H](O)[C@H]1O. Put plainly: purified protein. Conditions: saturating NAG 4 mM.

What is called Ki is the equilibrium dissociation constant of an inhibitor or competing ligand from its target. Read a low Ki as a stronger hold on the target. The Km is the substrate concentration at which the rate is half of its maximum.

T1 sequence (Q9I5U1 whole entry): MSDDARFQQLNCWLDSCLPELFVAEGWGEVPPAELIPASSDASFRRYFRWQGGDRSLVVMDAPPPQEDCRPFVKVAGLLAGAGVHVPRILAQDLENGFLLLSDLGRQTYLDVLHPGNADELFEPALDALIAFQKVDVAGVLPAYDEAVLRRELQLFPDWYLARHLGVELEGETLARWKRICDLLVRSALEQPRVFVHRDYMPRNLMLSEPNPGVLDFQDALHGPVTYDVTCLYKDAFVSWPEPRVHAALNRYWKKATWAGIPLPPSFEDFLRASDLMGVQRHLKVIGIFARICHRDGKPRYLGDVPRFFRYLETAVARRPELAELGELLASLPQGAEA

`Nc1ncnc2c1ncn2[C@@H]1O[C@H](COP(=O)(O)OP(=O)(O)O)[C@@H](O)[C@H]1O` [ADP]: the affinity in series [1] corresponds to a Ki of 694 ± 128 µM.

As for `Nc1ncnc2c1ncn2[C@@H]1O[C@H](COP(=O)(O)OP(=O)(O)NP(=O)(O)O)[C@@H](O)[C@H]1O` [AMP-PNP], in series [2], the Ki turned out to be 471 ± 169 µM.

In the case of “AmgK (N-acetylmuramic acid/N-acetylglucosamine kinase) (Pseudomonas aeruginosa PAO1)”, the Km in series [3] is 70 ± 12 µM.

(Values after article PMC11677264 (Biochemistry, 2023).)
